Bioassay records from PubChem.
bCat nuc transl – alters nuclear translocation of beta-catenin in HeLa cells; immunofluorescence imaging; nuclear translocation activity, % at 5 µM; actives 0.3% (n = 190,000);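 active = nuclear translocation activity above 50% at 5 µM, with a well cell count of 50 or more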;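 also: per-cell ratio of nuclear to cytoplasmic median beta-catenin stain intensity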
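System: HeLa cells, endogenous beta-catenin; compound dosing: 5 µM primary single dose, 0.1% DMSO, 0.02–20 µM confirmation series; incubation: 24 h compound exposure at 37°C, 5% CO2; signal: beta-catenin immunofluorescence imaging with DAPI; evaluation: % activation, nuclear-to-cytoplasmic median beta-catenin signal ratio per cell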
Redox H2O2 prof – compounds producing H2O2 with reducing agent – biochemical, NIH compound library profiling, artefact control for MLSCN library redox annotation, primary screen; DTT-dependent redox cycling H2O2, phenol red/HRP absorbance; 100% = 100 µM peroxide control, 0% = buffer; activation, % at 10 µM; actives 0.03% (n = 200,000);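 active = activation of at least 50% relative to the plate's high and low controls in the primary single-dose screen; inactive = activation below 50%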;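 also: compound incubated with DTT at 0.8 mM final as the reducing agent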
MT stabilize HCS – microtubule stabilization, imaging screen; HeLa tubulin immunostaining HCS, 24 h; share of cells brighter than vehicle mean+2SD; % tubulin-high responders, % at 10 µM; actives 0.83% (n = 200,000);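 active = plate Z-score above 3 for both tubulin-high and condensed-nucleus cell shares, with cell loss under 80%, at 10 µM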;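 also: anti alpha tubulin signal scored within the nucleus-defined area of each cell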
KCC2 mod – KCC2 (human) Cl- transport modulation. Q9H2X9. KCC2 cells, thallium flux FluoZin-2 fluorescence. B-score of Tl+ flux slope (higher = more flux/activation; lower = inhibition) at 10 µM. actives 2.2% (n = 190,000);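 active = thallium flux slope and its plate-corrected score both differing from the plate sample mean at a set confidence after two filtering rounds, in either direction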;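 also: slope of fluorescence scaled to starting intensity during 10 to 20 s after thallium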
ROMK primary – modulates human ROMK potassium channel activity. P48048. AID 1918. Tet-inducible ROMK, thallium flux fluorescence; actives lie on both sides. B-score at 10 µM. actives 2% (n = 130,000);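 active = signal ratio slope over the read window, or its plate-corrected B-score, at least 3 SD from the plate mean, either direction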;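 also: B-score of the F/F0 ratio slope over 7 to 12 s after thallium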
Target sequence (P48048 whole entry, looked up): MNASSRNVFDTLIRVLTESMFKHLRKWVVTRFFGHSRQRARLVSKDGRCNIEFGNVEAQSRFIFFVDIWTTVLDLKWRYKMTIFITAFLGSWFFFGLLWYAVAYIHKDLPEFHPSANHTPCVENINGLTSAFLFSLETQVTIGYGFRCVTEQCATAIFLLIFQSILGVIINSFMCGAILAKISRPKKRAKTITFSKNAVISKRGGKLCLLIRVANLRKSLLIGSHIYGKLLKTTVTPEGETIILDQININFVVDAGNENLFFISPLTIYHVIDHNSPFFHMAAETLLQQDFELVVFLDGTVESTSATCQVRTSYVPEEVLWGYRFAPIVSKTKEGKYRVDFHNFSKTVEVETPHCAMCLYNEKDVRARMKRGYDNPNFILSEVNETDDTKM
Hits are given with their value; 0 = inactive; - = not tested or not shown. Sampled rows, rich in hits. Any-hit rate of the full collection: about 3.7%.

SMILES | bCat nuc transl | Redox H2O2 prof | MT stabilize HCS | KCC2 mod | ROMK primary
Cc1cccn2c(=O)c(C=O)c(N3CCC4(CC3)OCCO4)nc12 | 0 | - | - | 0 | -
CN(C)/C=N/C1=C(C#N)C(c2cccs2)c2ccc3ccccc3c2O1 (configuration not stated) | 0 | 0 | 16 | 0 | 0
Cc1nc2scc(-c3cccs3)c2c(=O)[nH]1 | 0 | 0 | 0 | 0 | 0
COc1ccc(/C(C)=N/OC/C(O)=C(\C#N)c2nc3ccccc3[nH]2)cc1OC | 0 | 0 | 16 | 0 | 0
O=C(NC(=S)N1CCN(c2ccc(Cl)cc2[N+](=O)[O-])CC1)c1cccs1 | 0 | 0 | 0 | 71 | -
O=C(OCn1ncc(Br)c(Br)c1=O)c1ccc(F)cc1 | 0 | 0 | 0 | -4.68 | -3.47
N#Cc1c(-c2ccccc2)c(-c2ccccc2)nn(CC(=O)NNC(=O)Nc2ccc(Cl)c(Cl)c2)c1=O | 0 | 0 | 21.2 | 0 | 0
N#Cc1cn(-c2ccccc2)nc1C(=O)c1ccccc1 | 62.5 | 0 | 0 | 0 | 0
CC(C)NCC(=O)Nc1c2c(nc3ccccc13)CCC2 | 0 | - | - | - | -
O=C1CC(c2ccccc2Br)c2cc3c(cc2N1)CCC3 (configuration not stated) | 0 | 0 | 21 | 0 | 0
Oc1cccc(C2c3[nH]c4ccccc4c3CCN2Cc2ccc3c(c2)CCO3)c1 (configuration not stated) | 0 | 0 | 8.2 | 0 | 0
FC(F)(F)c1cc(C(F)(F)F)c2ccc(N3CCN(c4ccc(Cl)cc4)CC3)nc2n1 | 0 | 0 | 0 | 0 | -
Cc1onc(-c2ccccc2)c1C(=O)Nc1sc2c(c1C#N)CCC2 | 0 | 0 | 20 | 0 | -
Cc1[nH][nH]c(=O)c1C(c1c(C)[nH][nH]c1=O)c1cn(Cc2cccc3ccccc23)c2ccccc12 | 0 | 0 | 0 | 0 | -2.66
CC1=C(C#N)C(=O)N(C)C(C)(C)C1 | 0 | 0 | 0 | 2.8 | 0
Cc1cc(C)c(S(=O)(=O)N2CCCCC2C(=O)O)c(C)c1 (configuration not stated) | 0 | 0 | 0 | 0 | 0
CCCC(=NCCc1c(C)[nH]c2ccccc12)C1=C(O)CC(c2ccccc2)CC1=O (configuration not stated) | 131.9 | 0 | 25.7 | 0 | 0
Cn1nc(-c2ccccc2)c(C(=O)Nc2ccc(Cl)cc2)c1Cl | - | 0 | 0 | - | -
COC(=O)c1c(NS(=O)(=O)Cc2ccccc2)sc2c1CCCC2 | - | 0 | 0 | 45 | 0
CCCCC(=O)OCC(=O)Nc1ccc(SC(F)F)cc1 | 0 | 0 | 0 | 0 | 0
O=C(CSc1cccc2cccnc12)Nc1cccc(S(=O)(=O)N2CCOCC2)c1 | 0 | 0 | 0 | 0 | 0
CC(C)Cc1cc(CN2CCC(CO)(Cc3cccc(C(F)(F)F)c3)CC2)[nH]n1 | 0 | 0 | 0 | 0 | 0
Cc1cccc(CSC2=CS(=O)(=O)c3ccccc3N2)c1 | - | 0 | 0 | 0 | -
O=C1CSC(c2cccc([N+](=O)[O-])c2)N1c1c(F)cccc1F (configuration not stated) | 0 | 0 | 10 | 0 | 0
COc1cccc(C(=O)N/N=C/C(Br)=C/c2ccccc2)c1 | 60 | 0 | 23 | 0 | -
SMILES | bCat nuc transl | Redox H2O2 prof | MT stabilize HCS | KCC2 mod | ROMK primary
COc1ccccc1NC(=O)Cn1nc(-c2ccncc2)nc1SCC(=O)NC1CCCC1 | 0 | 0 | 10.9 | 0 | 0
Cc1cc2c(cc1C)CN(c1ccccc1)C2 | 0 | - | - | 0 | 0
C=CCN=c1scc(-c2ccccc2)n1/N=C/c1ccccn1 | 0 | 0 | 0 | -4.12 | 0
O=C(CCl)Nc1ccccc1C(=O)Nc1ccc2c(c1)OCO2 | 0 | - | - | 0 | -
CCC1CCCCN1C(=O)CCc1nnc(Cc2cc(OC)ccc2OC)o1 (configuration not stated) | 0 | - | - | 0 | -
Cc1cc(/C=N\NC(=O)COc2cccc3cccnc23)c(C)n1-c1ccccc1 | 0 | 0 | 0 | 0 | 0
COc1ccccc1NC(=O)NC1(C(=O)N2CCC(O)CC2)CCCCC1 | 0 | 0 | 0 | 0 | -5
C=CCN=c1scc(-c2ccc(F)cc2)n1/N=C/c1ccccn1 | 0 | 0 | 0 | 0 | -
Cc1ccc(N2C(=O)c3cccc4c(N)ccc(c34)C2=O)c2cccnc12 | 66.8 | - | - | 0 | -
CCOc1ccc2nc(COC(=O)c3cccc([N+](=O)[O-])c3)c(C(C)=O)[n+]([O-])c2c1 | 0 | - | - | 0 | -
CCCCC(=NCCc1c(C)[nH]c2ccccc12)C1=C(O)CC(c2ccccc2)CC1=O (configuration not stated) | 50.5 | 0 | 0 | 0 | -
Cc1[nH][nH]c(=O)c1C(c1c(C)[nH][nH]c1=O)c1cn(C)c2ccccc12 | 0 | 0 | 0 | 0 | 0
CCc1ccc(NC(=O)C(=O)NCc2ccccn2)cc1 | 0 | 0 | 0 | - | -
COc1ccc(/C=C2\C(=O)NCC(=O)N2Cc2ccccc2)cc1 | 0 | 0 | 32 | - | -
CCCn1cc(NC(=O)c2cc(-c3ccccc3)on2)cn1 | - | 0 | 0 | - | 5.6
CCOC(=O)Cc1csc(NC(=O)Cc2ccc([N+](=O)[O-])cc2)n1 | 0 | 0 | 0 | 0 | 0
C/C(=N\NC(=O)c1ccccc1O)c1ccc(Br)s1 | 0 | 0 | 0 | 11 | 0
COCCNC(=O)/C(C#N)=C/c1ccc(O)c([N+](=O)[O-])c1 | 0 | 0 | 0 | 0 | 0
Cc1ccccc1-n1cnc2cc(NCc3cccs3)ccc21 | 0 | 0 | 27.4 | 0 | -
CC(=O)Nc1cccc(-n2nnc(SCC(=O)N(C)c3ccccc3)n2)c1 | 0 | - | - | 0 | -
CN(NS(=O)(=O)c1ccccc1)c1nc2ccccc2nc1C(F)(F)F | 0 | 0 | 0 | 0 | -
N#CC1=C(SCC(=O)c2ccc(Cl)cc2)NC2=C(C(=O)CCC2)C1c1ccco1 (configuration not stated) | 83 | - | - | - | 0
O=c1[nH]cnc(O)c1C(c1cccc([N+](=O)[O-])c1)c1c(O)nc[nH]c1=O | 0 | - | - | 0 | -
O=C(COC(=O)[C@@H]1CC(O)CN1S(=O)(=O)c1ccccc1[N+](=O)[O-])Nc1ccc2ccccc2c1 (some centres not stated) | 0 | 0 | 0 | 0 | -
CCCCC(c1nnnn1C1CCCC1)N1CCN(C2CCCC2)CC1 (configuration not stated) | 0 | 0 | 0 | - | -3.2
SMILES | bCat nuc transl | Redox H2O2 prof | MT stabilize HCS | KCC2 mod | ROMK primary
O=C(NC(=S)Nc1nc2ccccc2s1)c1ccco1 | 0 | 0 | 0 | 37 | -
O=C(O)c1ccc(S(=O)(=O)Nc2ccc(O)c(Sc3nc4ccccc4s3)c2)cc1 | 0 | 0 | 0 | 0 | 0
CCCN1CCN(c2ncnc3c2nnn3Cc2ccccc2)CC1 | 72 | 0 | 58 | 0 | 0
O=C(NNc1ncc(C(F)(F)F)cc1Cl)c1c(Cl)cccc1Cl | - | 0 | 21 | 3.8 | -
N#C/C(=C\c1ccccc1)C(=O)OCC(=O)N1CCCC1 | 0 | 0 | 0 | 0 | 0
CC1=CC(C)(C)N(S(=O)(=O)c2ccc(C)cc2)c2ccc(C)cc21 | - | 0 | 0 | 0 | 0
C=C(C)COc1ccc(-c2n[nH]c(C)c2-c2ccc(OC)cc2)c(O)c1 | 0 | 0 | 30 | 0 | -
CN(c1ccccc1)S(=O)(=O)c1ccc(Cl)c(C(=O)Nc2ccc(-c3nc4ccccc4[nH]3)cc2)c1 | 0 | 0 | 17 | 0 | -
CC(c1ccco1)N(C(=O)c1ccccc1NS(=O)(=O)c1cccc([N+](=O)[O-])c1)c1ccccn1 (configuration not stated) | 0 | 0 | 0 | 0 | 0
Cc1ccc(C(C)C)c(Oc2nnnn2-c2ccccc2)c1 | 0 | 0 | 32 | 0 | -
CCCN1C(=O)/C(=C\C=C2/Sc3ccccc3N2CC)SC1=S | 0 | 0 | 0 | - | 0
Cc1ccnc(NC(=O)c2ccccc2NC(=O)C(C)(C)C)c1 | 0 | 0 | 44 | 0 | 0
Cc1[nH]n(-c2ccccc2)c(=O)c1-c1ccccc1 | 0 | 0 | 0 | 0 | -
